Measurements gathered from unrelated publications.
Compare with care: the assays were run in different laboratories.
Target: Serine/threonine-protein kinase PAK 2 (PAK2, Homo sapiens, UniProt Q13177)

Structure (SMILES) | read-out | action | technique | concentration | endpoint | value
CO[C@@H](C)c1c(Nc2ccc([C@H](N(C)C(=O)C3CCS(=O)(=O)CC3)C(F)(F)F)cc2)cnc2cc(Cl)nn12 | cell-free assay |  | competition with immobilised ligand | 1 µM | remaining binding | 76%
CNCc1ccc(-c2cc(-c3nc(-c4ccc(S(=O)(=O)C(C)C)cc4)cnc3N)on2)cc1 | enzyme activity | inhibitor |  | 2 µM | inhibition | 6%
Cn1c(=O)n(-c2ccc(C(C)(C)C#N)cc2)c2c3cc(-c4cnc5ccccc5c4)ccc3ncc21 | enzyme activity | inhibitor |  | 10 µM | remaining activity | 87%
CNC(=O)c1cc(Oc2ccc(NC(=O)Nc3ccc(Cl)c(C(F)(F)F)c3)cc2)ccn1 | cell-free assay |  |  | 0.5 µM | remaining signal | 101%
CCN(CC)CCNC(=O)c1c(C)[nH]c(/C=C2\C(=O)Nc3ccc(F)cc32)c1C | enzyme activity | inhibitor |  | 0.3 µM | inhibition | -8%
CSc1cccnc1N1CCN(Cc2nc3ccccc3[nH]2)CC1 | cell-free assay |  | competition with immobilised ligand | 1 µM | remaining binding | 100%
CC(C)(C)c1nc(-c2cccc(NS(=O)(=O)c3c(F)cccc3F)c2F)c(-c2ccnc(N)n2)s1 | enzyme activity | inhibitor | radiometric | 1 µM | remaining activity | 88%
COc1cc(Nc2cnc(C#N)c(O[C@H](C)CN(C)C)n2)ncc1-c1cnn(C)c1 | enzyme activity | inhibitor | radiometric | 1 µM | remaining activity | 100%
Cc1sc(C(=O)NC2COC2)cc1-n1cc(NC(=O)Nc2c(F)cccc2Cl)cn1 | enzyme activity | inhibitor |  | 10 µM | remaining activity | 106%
Nc1cnc(N2CCc3cc(S(=O)(=O)Nc4c(F)cc(Cl)cc4F)cc(N4CCCC4=O)c32)nc1 | cell-free assay |  | competition with immobilised ligand | 1 µM | remaining binding | 78%
CN1CC(Oc2cnc(C#N)cc2-c2ccn3nc(NC(=O)C4CC4)cc3c2)C1 | enzyme activity | inhibitor |  | 1 µM | inhibition | -7%
CCN(CC)c1ccc(C2=NNC(=O)CC2C)cc1[N+](=O)[O-] (centres unmarked) | enzyme activity | inhibitor |  | 10 µM | remaining activity | 98%
FC(F)c1nc2ccccc2n1-c1nc(N2CCOCC2)nc(N2CCOCC2)n1 | enzyme activity | inhibitor |  | 10 µM | remaining activity | 100%
COc1cc(Nc2c(C#N)cnc3cc(OCCCN4CCN(C)CC4)c(OC)cc23)c(Cl)cc1Cl | cell-free assay |  |  | 0.5 µM | remaining signal | 69.4%
Cc1nc(N2CC[C@@H](O)C2)ncc1-c1cc(C(F)(F)F)cc2[nH]ncc12 | cell-free assay |  | competition with immobilised ligand | 1 µM | remaining binding | 100%
O=C1Nc2ccc(Cl)cc2C1=Cc1cc(Cl)c(O)c(Cl)c1 | cell-free assay |  |  | 0.5 µM | remaining signal | 96.8%

Structure (SMILES) | read-out | action | technique | concentration | endpoint | value
Cc1ccc(Nc2nccc(N(C)c3ccc4c(C)n(C)nc4c3)n2)cc1S(N)(=O)=O | enzyme activity | inhibitor |  | 0.3 µM | inhibition | 1%
FC(F)(F)Oc1cccc(-c2cnc3ccc(-c4ccncc4)nn23)c1 | enzyme activity | inhibitor | radiometric | 5 µM | activity vs control | 88%
COc1cc2ncnc(Nc3ccc(Oc4ccccc4)c(C)c3C)c2cc1OC | enzyme activity | inhibitor |  | 1 µM | inhibition | 7%
Cc1cc(NC(=O)c2cccc(S(F)(F)(F)(F)F)c2)cc(-n2ccn3nc(-c4cccnc4)cc23)c1 | cell-free assay |  | competition with immobilised ligand | 1 µM | remaining binding | 100%
CCCOc1ccc(OC)c(F)c1C(=O)c1ccc(C(=O)N[C@@H]2CNC[C@H]2NC(=O)c2ccc3[nH]ncc3c2)cc1 | enzyme activity | inhibitor |  | 10 µM | remaining activity | 74%
Cc1ccc(NC(=O)c2ccc(C)c(C(F)(F)F)c2)cc1C#Cc1nn(C2CCC(O)CC2)c2ncnc(N)c12 (centres unmarked) | cell-free assay |  |  | 10 µM | remaining signal | 68%
C=CC(=O)Nc1cc(Nc2nccc(Nc3cc(Cl)c(F)cc3C(C)(C)O)n2)c(OC)cc1N1CC[C@@H](N(C)C)C1 | enzyme activity | inhibitor |  | 1 µM | inhibition | 5%
Cn1cc(Cl)c2c(Oc3c(F)cc(Nc4cc(Cl)nc(N)n4)cc3F)ccnc21 | cell-free assay |  | competition with immobilised ligand | 0.1 µM | remaining binding | 100%
O=C1NC(=O)c2cc(Nc3ccc(F)cc3)c(Nc3ccc(F)cc3)cc21 | cell-free assay |  |  | 0.5 µM | remaining signal | 98.5%
COc1cc(Cl)c(C(=O)N[C@@H](CN[C@H]2CC[C@@H](N)CC2)Cc2ccc(C#N)cc2)cc1-c1ccc(CN[C@H](C)c2ccc(C)cc2)o1 | enzyme activity | inhibitor |  | 1 µM | remaining activity | 98%
CC/C(=N\NC(=O)NCc1cccc(O)c1)c1ccc(O)c(C)c1O | enzyme activity | inhibitor |  | 0.1 µM | inhibition | 3%
O=C(CSc1nc2nccnc2c(=O)n1CCc1ccccc1)Nc1nccs1 | enzyme activity | inhibitor |  | 10 µM | inhibition | 1%
CN([C@@H]1CCc2c(CC(=O)O)c3ccccc3n2C1)S(=O)(=O)c1ccc(F)cc1 | cell-free assay |  | competition with immobilised ligand | 1 µM | remaining binding | 100%
Cc1ccc(C(=O)Nc2ccc(CN3CCN(C)CC3)c(C(F)(F)F)c2)cc1C#Cc1cnc2cccnn12 | enzyme activity | inhibitor |  | 23.5 nM | remaining activity | 70%
COc1ccc2c(c1)O[C@H](c1ccc(OC)c(OC)c1)C[C@@H]2NC(=O)C1(c2ccc3c(c2)OC(F)(F)O3)CC1 | cell-free assay |  | competition with immobilised ligand | 1 µM | remaining binding | 100%
CC(C)(O)[C@H]1CC[C@H](Nc2ccc3ncc(-c4cccc(C(F)(F)F)c4)n3n2)CC1 | enzyme activity | inhibitor |  | 1 µM | remaining activity | 93.4%
